“And” between values parts separate entries of the source, which are not always exact repeats. Equal entries are not always repeated.
Legend:
Rattus norvegicus [1] = test: Percentage of animals failing to emit 50 lever presses within 15 min in rats at a compound dose of 0.02 mg/kg; type: functional
Outline: (§1)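 Two-lever drug discrimination in male Sprague–Dawley rats (200–220 g at start), trained against saline on LSD tartrate (0.08 mg/kg), DOI HCl (0.4 mg/kg) or LY293284 (0.025 mg/kg). FR50 food-pellet reinforcement, levers counterbalanced, 15-min sessions at 22–24 °C. %D is the share of tested rats not completing 50 lever presses within 15 min.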

Rattus norvegicus [2] = test: Percentage of animals failing to emit 50 lever presses within 15 min in rats at a compound dose of 0.005 mg/kg; type: functional; outline: as §1
Rattus norvegicus [3] = test: Percentage of animals emitting >80% of lever presses in rats at a compound dose of 0.015 uM/Kg; type: functional
Outline: (§2)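 Male Sprague–Dawley rats (200–220 g) in a two-lever, FR50 food-reinforced task. Rats were trained to discriminate saline from LSD tartrate (0.08 mg/kg), DOI HCl (0.4 mg/kg) or LY293284 (0.025 mg/kg) in 15-min sessions. %SDL is the share of rats making over 80% of presses on the drug lever. %D is the share failing to make 50 presses within 15 min. ED50 by Litchfield–Wilcoxon log-probit.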

Rattus norvegicus [4] = test: Percentage of animals emitting >80% of lever presses in rats at a compound dose of 0.060 uM/Kg; type: functional; outline: as §2
Rattus norvegicus [5] = test: Percentage of animals emitting >80% of lever presses in rats at a compound dose of 0.030 uM/Kg; type: functional; outline: as §2
Rattus norvegicus [6] = test: Percentage of animals failing to emit 50 lever presses within 15 min in rats at a compound dose of 0.027 mg/kg; type: functional; outline: as §1
Rattus norvegicus [7] = test: Percentage of animals emitting >80% of lever presses in rats at a compound dose of 0.080 uM/Kg; type: functional; outline: as §2
Rattus norvegicus [8] = test: Percentage of animals failing to emit 50 lever presses within 15 min in rats at a compound dose of 0.01 mg/kg; type: functional; outline: as §1
Rattus norvegicus [9] = test: Percentage of animals emitting >80% of lever presses in rats at 0.01 mg/kg dose; type: functional; outline: as §2
Rattus norvegicus [10] = test: Percentage of animals failing to emit 50 lever presses within 15 min in rats at 0.04 mg/kg dose; type: functional; outline: as §1
Rattus norvegicus [11] = test: Percentage of animals failing to emit 50 lever presses within 15 min in rats at 0.08 mg/kg dose; type: functional; outline: as §1
Rattus norvegicus [12] = test: Percentage of animals emitting >80% of lever presses in rats at 0.04 mg/kg dose; type: functional; outline: as §2
Rattus norvegicus [13] = test: Percentage of animals emitting >80% of lever presses in rats at 0.02 mg/kg dose; type: functional; outline: as §2
Rattus norvegicus [14] = test: Percentage of animals failing to emit 50 lever presses within 15 min in rats at 0.02 mg/kg dose; type: functional; outline: as §1
Rattus norvegicus [15] = test: Percentage of animals failing to emit 50 lever presses within 15 min in at 0.01 mg/kg dose; type: functional; outline: as §1
Rattus norvegicus [16] = test: Percentage of animals emitting >80% of lever presses in rats at 0.08 mg/kg dose; type: functional; outline: as §2
[17] = biological target: 5-hydroxytryptamine receptor 2A (Rattus norvegicus) (UniProt P14842); test: Efficacy against 5-hydroxytryptamine 2A receptor; type: functional
Sequence of 5-hydroxytryptamine receptor 2A (Rattus norvegicus) (P14842 whole entry): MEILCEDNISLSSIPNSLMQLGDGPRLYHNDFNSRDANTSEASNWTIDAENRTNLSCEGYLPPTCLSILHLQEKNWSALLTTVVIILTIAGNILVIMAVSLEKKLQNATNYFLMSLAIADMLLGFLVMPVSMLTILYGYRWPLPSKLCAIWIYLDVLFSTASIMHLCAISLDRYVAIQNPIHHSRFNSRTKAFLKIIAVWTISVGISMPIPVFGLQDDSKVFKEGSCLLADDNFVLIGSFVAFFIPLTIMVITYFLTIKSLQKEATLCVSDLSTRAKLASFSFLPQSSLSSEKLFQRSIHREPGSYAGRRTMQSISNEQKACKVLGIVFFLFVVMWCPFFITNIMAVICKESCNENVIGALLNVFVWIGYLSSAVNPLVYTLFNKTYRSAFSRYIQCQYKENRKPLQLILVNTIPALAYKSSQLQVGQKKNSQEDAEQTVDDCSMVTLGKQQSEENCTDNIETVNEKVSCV

Rattus norvegicus [18] = test: Drug Discrimination in […] trained rats at 1.0 mg/kg dose; type: functional; outline: as §2
[19] = biological target: 5-hydroxytryptamine receptor 2A (Homo sapiens, UniProt P28223)
Sequence of 5-hydroxytryptamine receptor 2A (P28223 whole entry): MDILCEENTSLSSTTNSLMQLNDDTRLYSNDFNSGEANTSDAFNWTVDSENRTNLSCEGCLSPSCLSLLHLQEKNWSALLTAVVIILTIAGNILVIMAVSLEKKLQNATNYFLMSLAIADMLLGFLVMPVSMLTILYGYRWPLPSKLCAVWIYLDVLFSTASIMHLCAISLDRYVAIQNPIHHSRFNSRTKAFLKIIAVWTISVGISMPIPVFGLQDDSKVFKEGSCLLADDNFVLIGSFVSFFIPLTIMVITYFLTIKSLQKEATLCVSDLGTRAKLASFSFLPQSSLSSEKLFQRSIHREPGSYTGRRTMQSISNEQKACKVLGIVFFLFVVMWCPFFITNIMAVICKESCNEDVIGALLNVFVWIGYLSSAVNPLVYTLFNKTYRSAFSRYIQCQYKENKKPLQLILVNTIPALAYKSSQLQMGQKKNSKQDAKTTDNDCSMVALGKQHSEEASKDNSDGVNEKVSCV

Rattus norvegicus [20] = test: Drug Discrimination in […] trained rats at 2.0 mg/kg dose; type: functional; outline: as §2
Rattus norvegicus [21] = test: Percentage of animals failing to emit 50 lever presses within 15 min in rats at 2.0 mg/kg dose; type: functional; outline: as §1
Rattus norvegicus [22] = test: Percentage of animals emitting >80% of lever presses in rats at 2.0 mg/kg dose; type: functional; outline: as §2
Rattus norvegicus [23] = test: Percentage of animals emitting >80% of lever presses in rats at 1.0 mg/kg dose; type: functional; outline: as §2
Rattus norvegicus [24] = test: Drug Discrimination in […] trained rats at 4.0 mg/kg dose; type: functional; outline: as §2
Rattus norvegicus [25] = test: Percentage of animals failing to emit 50 lever presses within 15 min in rats at 8.0 mg/kg dose; type: functional; outline: as §1
Rattus norvegicus [26] = test: Drug Discrimination in […] trained rats at 8.0 mg/kg dose; type: functional; outline: as §2
[27] = biological target: T1, 5-hydroxytryptamine receptor 1A (Rattus norvegicus, UniProt P19327); test: Compound was tested for the displacement of [3H]-8-OH- DPAT from rat brain 5-hydroxytryptamine 1A receptor
T1 sequence (P19327 whole entry): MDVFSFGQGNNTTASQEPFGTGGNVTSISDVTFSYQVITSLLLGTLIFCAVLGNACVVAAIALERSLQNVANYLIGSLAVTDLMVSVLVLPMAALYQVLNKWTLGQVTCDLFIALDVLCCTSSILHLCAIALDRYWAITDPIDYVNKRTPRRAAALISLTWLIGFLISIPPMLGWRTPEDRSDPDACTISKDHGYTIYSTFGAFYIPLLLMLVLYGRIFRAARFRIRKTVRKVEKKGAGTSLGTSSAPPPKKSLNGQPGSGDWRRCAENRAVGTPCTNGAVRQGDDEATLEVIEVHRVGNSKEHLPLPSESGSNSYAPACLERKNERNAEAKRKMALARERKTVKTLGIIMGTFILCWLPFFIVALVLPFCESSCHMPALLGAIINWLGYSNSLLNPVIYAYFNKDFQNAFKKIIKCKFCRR
Outline: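 Pooled rat hippocampal membranes were preincubated at 37 °C. Buffer was 50 mM Tris HCl pH 7.4 with 0.5 mM Na2EDTA, 10 mM MgCl2, 0.1% Na ascorbate and pargyline. 200–400 μg protein was incubated with [3H]-8-OH-DPAT for 15 min at 37 °C, then GF/C filtered and scintillation counted. Nonspecific binding was defined with 10 μM 5-HT. Triplicate tubes.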

Rattus norvegicus [28] = test: Percentage of animals failing to emit 50 lever presses within 15 min in rats at 1.0 mg/kg dose; type: functional; outline: as §1
Rattus norvegicus [29] = test: Percentage of animals emitting >80% of lever presses in rats at 4.0 mg/kg dose; type: functional; outline: as §2
Rattus norvegicus [30] = test: Percentage of animals emitting >80% of lever presses in rats at 8.0 mg/kg dose; type: functional; outline: as §2
Rattus norvegicus [31] = test: Drug Discrimination in […] trained rats at 0.5 mg/kg dose; type: functional; outline: as §2
Rattus norvegicus [32] = test: Percentage of animals failing to emit 50 lever presses within 15 min in rats at 4.0 mg/kg dose; type: functional; outline: as §1

In the case of CCCN(CCC)C1Cc2c[nH]c3ccc(C(C)=O)c(c23)C1 (configuration not stated) [LY-293284], the D (Rattus norvegicus [1]) is reported as 0%, the D (Rattus norvegicus [2]) is reported as 8% and the SDL (Rattus norvegicus [3]) is reported as 9%. It also gave an SDL (Rattus norvegicus [4]) of 83%, an SDL (Rattus norvegicus [5]) of 45% and a D (Rattus norvegicus [6]) of 27%. The SDL (Rattus norvegicus [7]) was 100% and the D (Rattus norvegicus [8]) was 0%.

Compound CCN(CC)C(=O)[C@@H]1C=C2c3cccc4[nH]cc(c34)C[C@H]2N(C)C1 [LYSERGIDE] has an SDL (Rattus norvegicus [9]) of 31%, a D (Rattus norvegicus [10]) of 0% and a D (Rattus norvegicus [11]) of 0%. It also gave an SDL (Rattus norvegicus [12]) of 81%, an SDL (Rattus norvegicus [13]) of 62% and a D (Rattus norvegicus [14]) of 7%. The D (Rattus norvegicus [15]) was 0%, the SDL (Rattus norvegicus [16]) was 100% and the ED50 [17] was 0.037 µmol.kg-1 and 0.016 mg/kg.

With CN(C)CCc1c[nH]c2ccccc12 the D (Rattus norvegicus [18]) was 11%, the SDL (Rattus norvegicus [18]) was 20% and the Ki [19] was 65 nM. The D (Rattus norvegicus [20]) was 20%, the SDL (Rattus norvegicus [20]) was 37.5% and the D (Rattus norvegicus [21]) was 18%. The SDL (Rattus norvegicus [22]) was 22%, the SDL (Rattus norvegicus [23]) was 37% and the D (Rattus norvegicus [24]) was 20%. It also gave an SDL (Rattus norvegicus [24]) of 62.5%, a D (Rattus norvegicus [25]) of 37% and a D (Rattus norvegicus [26]) of 80%. The SDL (Rattus norvegicus [26]) was 100%, the Ki [27] was 259 nM and the D (Rattus norvegicus [28]) was 0%. For the same compound, the SDL (Rattus norvegicus [29]) was 40%, the SDL (Rattus norvegicus [30]) was 83% and the D (Rattus norvegicus [31]) was 0%. For the same compound, the SDL (Rattus norvegicus [31]) was 0% and the D (Rattus norvegicus [32]) was 23%.

— ChEMBL document CHEMBL1132613 (J Med Chem, 1999)
